We go through one molecule from ChEMBL document CHEMBL1140925, “Nuclear factor-kappaB mediated inhibition of cytokine production by imidazoline scaffolds” (J Med Chem, 2009).

A short description of series [1]: Cytotoxicity against human whole blood IL-1-beta-stimulated lymphocytes assessed as survival cell count in millions at 3 uM by trypan blue staining based hemocytometer.
Series [2] deals with HeLa. Put plainly: Cell cycle arrest in TNF-alpha-stimulated human HeLa cells transfected with NFkappaB-Luc assessed as accumulation at diploid stage at 10 uM after 8 hrs by propidium iodide-based flow cytometry. Type of series: functional. A digest of the protocol: (§1)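 HeLa NF-κB-luc cells (stable, hygromycin-selected) were treated with vehicle (1% DMSO) or compound at 40–0.2 µM final for 8 h at 37 °C, 5% CO2. Adherent cells were trypsinized, resuspended in PBS/50% FBS, fixed overnight in 70% ice-cold ethanol and washed with cold PBS/10% FBS, then analysed for cell cycle by flow cytometry.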
Background: A flow cytometer gives signals particle by particle.

The test system of series [3] is HeLa. Put plainly: Cell cycle arrest in TNF-alpha-stimulated human HeLa cells transfected with NFkappaB-Luc assessed as accumulation at diploid stage at 5 uM after 8 hrs by propidium iodide-based flow cytometry. It counts as functional. The essentials: as §1
Series [4] in a line: Cytotoxicity against human whole blood IL-1-beta-stimulated lymphocytes assessed as survival cell count in millions at 1 uM by trypan blue staining based hemocytometer.
The test system of series [5] is HeLa. Put plainly: Cell cycle arrest in TNF-alpha-stimulated human HeLa cells transfected with NFkappaB-Luc assessed as accumulation at diploid G1 phase at 0.05 uM after 8 hrs by propidium iodide-based flow cytometry. Type of series: functional.
The test system of series [6] is HeLa. Briefly: Cell cycle arrest in TNF-alpha-stimulated human HeLa cells transfected with NFkappaB-Luc assessed as accumulation at diploid G1 phase at 0.5 uM after 8 hrs by propidium iodide-based flow cytometry. It counts as functional. The essentials: as §1
The nature of series [7]: Cytotoxicity against human whole blood lymphocytes assessed as survival cell count in millions at 3 uM by trypan blue staining based hemocytometer.

Consider `CCOC(=O)[C@]1(c2ccccc2)N=C(c2ccccc2)N(Cc2ccccc2)[C@@H]1c1ccccc1` (racemic), for which the Activity in series [1] is 1.28 mL⁻¹; in the series with HeLa [2], 100%; with HeLa [3], 100%; in series [4], 1.42 mL⁻¹; in the series with HeLa [5], 64.3%; with HeLa [6] it was 64.08%. In addition, the Activity in series [7] was 1.7 mL⁻¹.
